# A selection: hits, their analogues and other compounds. The true share with any hit is near 3.4%.
# Runt-SMMHC FRET: Runt domain-CBFb-SMMHC interaction inhibition; Cerulean-Runt/Venus-CBFb-SMMHC FRET ratio 530/480, 1 h; inhibition, % at 20 µM; 220,000 compounds, 0.74% hits;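 active = mean inhibition across duplicate retests at 20 µM reaching about 50%, limit read from the data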;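 note: 0% = DMSO wells and 100% = wells with excess untagged CBFb-SMMHC; inhibitors lower the FRET ratio by blocking Runt binding to CBFb-SMMHC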
# Target sequence (Q01196 whole entry, looked up, the tested form may be a part): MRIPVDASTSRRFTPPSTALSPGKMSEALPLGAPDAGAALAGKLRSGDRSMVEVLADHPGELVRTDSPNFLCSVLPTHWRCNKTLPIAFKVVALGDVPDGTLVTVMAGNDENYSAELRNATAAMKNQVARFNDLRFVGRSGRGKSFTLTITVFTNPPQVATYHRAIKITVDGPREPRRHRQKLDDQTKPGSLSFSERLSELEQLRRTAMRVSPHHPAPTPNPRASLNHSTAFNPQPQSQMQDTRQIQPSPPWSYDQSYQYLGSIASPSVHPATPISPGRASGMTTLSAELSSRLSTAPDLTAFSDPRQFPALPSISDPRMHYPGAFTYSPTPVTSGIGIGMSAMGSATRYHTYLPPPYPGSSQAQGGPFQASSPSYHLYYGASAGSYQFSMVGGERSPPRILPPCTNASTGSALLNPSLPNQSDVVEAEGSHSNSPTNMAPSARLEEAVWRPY
# Target sequence (Q13951 whole entry, looked up, the tested form may be a part): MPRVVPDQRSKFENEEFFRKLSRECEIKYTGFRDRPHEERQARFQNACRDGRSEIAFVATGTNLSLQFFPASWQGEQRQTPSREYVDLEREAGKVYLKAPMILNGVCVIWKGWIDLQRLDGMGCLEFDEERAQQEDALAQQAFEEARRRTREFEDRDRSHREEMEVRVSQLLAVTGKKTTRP
# Wee1 stabilizer: human Wee1 degradation inhibition, primary screen | HeLa Luc-Wee1K328M stability, luciferase luminescence; 100% = proteasome inhibitor MG132 effect | reporter increase, % at 5 µM | 220,000 compounds, 1.2% hits;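 active = activation above the mean of all tested compounds plus 3 SD, set per screening run, cut at about 8.8% in these data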;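 note: cells exposed to compound for 20 h before luminescence read; 0% = DMSO alone and 100% = MG132 at 30 µM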
# Runt-CBFb FRET: blocks binding of human RUNX1 Runt domain to CBFb; Q01196+Q13951; Cerulean-Runt/Venus-CBFb FRET ratio 530/480, 1 h; inhibition, % at 20 µM; 220,000 compounds, 0.46% hits;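 active = inhibition over about 50% at 20 µM in the single-dose screen, limit read from the data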;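 note: 0% = DMSO wells and 100% = excess unlabeled CBFb competitor control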
#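 Schedule: protein complex preformed 1 h, compound exposure 1 h, room temperature, dark; test system: Cerulean-labeled Runt domain protein; amount: 100 nM per protein; buffer or medium: Tris 50 mM pH 7.5, KCl, K2SO4, 0.01% BSA; read-out: loss of energy transfer signal; detection: FRET fluorescence; controls: 5 µM unlabeled CBFb as full-inhibition high control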
# PHOSPHO1 inh: PHOSPHO1 (human) inhibition; Q8TCT1; inhibition, % at 13.3 µM; 290,000 compounds, 1.1% hits; AID 1565; recombinant PHOSPHO1, absorbance phosphatase assay; in the data active = inhibition above about 60%
# HMGR II inh: inhibitors of class II HMG-CoA reductase from Enterococcus faecalis; purified E. faecalis HMGR, NADPH absorbance 340 nm kinetic; inhibition, % at 10 µM; 190,000 compounds, 0.41% hits; AID 1066;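 active = inhibition above a set limit, the median over all tested compounds plus 3 SD, cut at about 9.5% in these data; inconclusive = no clear call, values can overlap the other calls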;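 note: enzyme runs in reverse so mevalonate oxidation gives rising NADPH absorbance; 0% = complete reaction with DMSO and 100% = background rate lacking mevalonate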
# RanGTP-Impb inh: inhibitors of RanGTP-importin-beta interaction, primary screen, biochemical, FRET, CFP-Ran, YFP-importin-beta, homogeneous | AID 2216 | cell-free CFP-Ran/YFP-importin-beta FRET ratio | 300,000 compounds, 1.1% hits | inhibition, % (no concentration beside the values);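 active = more than half of the replicate wells show a fall in the fluorescence ratio signal beyond about 16%, limit read from the data, passing the limit was not always enough; inconclusive = exactly half of the replicate wells pass the set limit; inactive = fewer than half of replicates pass the limit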;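 note: 0% = DMSO wells and 100% = Ran loaded with GDP instead of GTP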
# * marks the source's active call; other numbers are inactive results; ? = inconclusive; nt = no result shown.
SMILES,Runt-SMMHC FRET,Wee1 stabilizer,Runt-CBFb FRET,PHOSPHO1 inh,HMGR II inh,RanGTP-Impb inh
Cc1cc(NC(=O)CCC(=O)N(CCC(C)C)C(C(=O)NCC2CCCO2)c2ccccc2C)no1 (centres undefined),nt,nt,nt,20,nt,-3
Cc1ccc(C)c(OCCCC(C)(C)C(=O)O)c1,-2,-2,0,-28,9.6*,0
CCOc1cc(C)c(Cl)cc1S(=O)(=O)NCCOC,-4,9.5*,0,-15,4,0
COc1ccccc1C(=O)NCCC(=O)N1CCN(c2ccccc2O)CC1,nt,nt,nt,nt,nt,1
Oc1ccc(-c2csc(-c3ccccc3)n2)cc1O,52*,4,37,18,2,-4
O=C(Nc1ccc(N2CCOCC2)cc1)Nc1ccc2nc(-c3ccco3)c(-c3ccco3)nc2c1,11,1,12,4,-7,26*
CN(C)CCCNC(=O)C(=O)NCC1OCCN1S(=O)(=O)c1cc(F)ccc1F (centres undefined),nt,nt,nt,-1,nt,3
Cc1cccc(C(=O)N2CCN(Cc3nc4sc5c(c4c(=O)[nH]3)CCCC5)CC2)c1,nt,nt,nt,37,nt,5
COc1ccc2c(c1)NC(c1ccc(N(C)C)cc1)c1cccn1-2 (centres undefined),47,0,21,19,nt,42*
COC(=O)c1ccc(NC2=CC(=O)CC(C)(C)C2)cc1,1,0,-2,6,0,6
CC1/C(=N/O)CC(c2ccccc2)NC1c1ccccc1 (centres undefined),0,3,2,2,-5,-1
Cc1cc(C(=O)COc2cccc3cccnc23)c(C)n1C,-2,3,4,11,-8,90*
CC(C)n1c(NCc2cccs2)nc2ccccc21,0,8.8*,2,4,3,0
Cc1ccc2c(c1)N(C(=O)CCC(=O)N1CCCCC1)CCO2,nt,nt,nt,18,nt,2
COCCCNC(=O)C1C2C=CC3(CN(Cc4ccc(C)cc4)C(=O)C13)O2 (centres undefined),-2,2,0,60*,3,0
COc1ccc(-c2cc(-n3c(C(F)(F)F)nc4ccccc43)n(CCC#N)n2)cc1,2,-1,-2,1,13*,5
O=C(COc1ccccc1)Nc1nc2c(s1)CCCC2,nt,nt,nt,36,nt,-2
COCCC(=O)N1CCC(Oc2ccc(C(=O)NCCCC3CCCC3)cc2)CC1,nt,nt,nt,28,nt,-1
COCc1cc(C)n(CC(=O)OC)c(=O)c1C#N,-1,-2,3,26,14*,-3
CCOC(=O)COn1c(-c2cccc(Cl)c2)nc2ccc([N+](=O)[O-])cc21,-2,0,0,65*,2,-4
Cc1ccc(C)c(-n2c(-c3ccco3)n[nH]c2=S)c1,nt,nt,nt,nt,nt,15*
C=C1c2cc3c(cc2NC(=S)N1Cc1ccccc1)OCO3,12,0,24,70*,nt,9
Cc1ccc(C(=O)Nc2ccc(N3CCN(C)CC3)cc2)c(Cl)c1,nt,nt,nt,13,nt,5
COC(=O)C(Cc1ccc(O)cc1)NC(=O)c1ccc2c(c1)OCCO2 (centres undefined),nt,nt,nt,39,nt,2
Cc1ccc(Cl)cc1Nc1nc(-c2sc(NC(=O)c3cccc(Cl)c3)nc2C)cs1,1,6,8,-32,-9,3
SMILES,Runt-SMMHC FRET,Wee1 stabilizer,Runt-CBFb FRET,PHOSPHO1 inh,HMGR II inh,RanGTP-Impb inh
Cc1[nH]c2ccc(Br)cc2c(=O)c1CN1CCCCC1,-54,-1,2,21,-7,-1
Cc1[nH]n(S(=O)(=O)Cc2ccccc2)c(=O)c1N=Nc1ccccc1Cl,-3,2,-7,-33,10*,-2
O=c1c2c3c(sc2nc2n1CCCS2)CCCC3,-4,1,-2,27,3,3
CCn1cc(CN2CCc3c([nH]c4ccccc34)C2c2cccc(OC)c2)c(C)n1 (centres undefined),3,3,-2,46,-6,5
COC(=O)c1ccc2nc(NC(=O)CN3C(=O)CCC3=O)sc2c1,2,1,2,71*,-5,-2
Cc1ccc(NC(=O)Nc2cc(Cl)ccc2C2COC(=O)C2=N)cc1 (centres undefined),-12,-2,-1,27,-2,5
COC(=O)Cn1cnc2ccccc2c1=O,1,-1,2,-7,-2,3
Cc1oc(-c2ccc(F)cc2)cc1-c1nn2c(-c3ccco3)nnc2s1,nt,0,nt,nt,nt,nt

# Source: PubChem BioAssay
